# Screening results: PubChem, The Scripps Research Institute Molecular Screening Center
# Most compounds without a hit are left out; they make up all but 2.2% or so of the library.
# GalR3 antag – blocks the human galanin receptor 3. O60755. HEK293 GalR3-CNG cAMP membrane potential fluorescence; galR3 body fused to GalR1 C-terminus. inhibition, % at 3 µM. actives 0.44% (n = 360,000);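 active = inhibition above the screen-wide average plus 3 SD, cut at about 13% in these data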;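 also: forskolin and galanin both at EC90 stimulate the cells; cAMP rise reported by CNG channel membrane potential dye signal; 0% = forskolin plus galanin with DMSO and 100% = forskolin alone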
# Target sequence (O60755 1-299 limits assumed): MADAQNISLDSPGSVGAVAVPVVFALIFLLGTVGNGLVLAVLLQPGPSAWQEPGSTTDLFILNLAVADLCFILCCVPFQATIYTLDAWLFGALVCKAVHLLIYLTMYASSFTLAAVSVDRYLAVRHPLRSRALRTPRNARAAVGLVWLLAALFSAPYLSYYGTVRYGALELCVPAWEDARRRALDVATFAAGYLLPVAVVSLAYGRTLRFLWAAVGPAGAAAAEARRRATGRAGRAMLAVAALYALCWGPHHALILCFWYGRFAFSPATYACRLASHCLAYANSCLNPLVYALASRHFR
# NR2E3 ag-1 – activates human NR2E3 receptor | actives 0.35% (n = 360,000) | CHO-S Gal4-NCOR/VP16-NR2E3 two-hybrid, luciferase | inhibition of corepressor binding, % at 3.98 µM | Q9Y5X4;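 active = inhibition above the mean of all tested compounds plus 3 SD, cut at about 70% in these data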;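 also: 0% = DMSO with NR2E3 transfected cells and 100% = cells lacking NR2E3 construct; higher means lower luciferase signal from less NR2E3 corepressor binding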
# NR2F2 inh – inhibitors of human COUP-TFII (NR2F2); HEK293T NGFI-A luciferase reporter, luminescence; inhibition, % at 8.6 µM; actives 0.7% (n = 370,000); AID 686940;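 active = inhibition above a per-plate cutoff, mean inhibition of test wells between control levels plus 3 SD, cut at about 38% in these data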;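 also: cells cotransfected with COUP-TFII expression vector driving the NGFI-A reporter; 0% = median of COUP-TF2 test wells and 100% = reporter-only cells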
# Target sequence (P24468 whole entry, looked up): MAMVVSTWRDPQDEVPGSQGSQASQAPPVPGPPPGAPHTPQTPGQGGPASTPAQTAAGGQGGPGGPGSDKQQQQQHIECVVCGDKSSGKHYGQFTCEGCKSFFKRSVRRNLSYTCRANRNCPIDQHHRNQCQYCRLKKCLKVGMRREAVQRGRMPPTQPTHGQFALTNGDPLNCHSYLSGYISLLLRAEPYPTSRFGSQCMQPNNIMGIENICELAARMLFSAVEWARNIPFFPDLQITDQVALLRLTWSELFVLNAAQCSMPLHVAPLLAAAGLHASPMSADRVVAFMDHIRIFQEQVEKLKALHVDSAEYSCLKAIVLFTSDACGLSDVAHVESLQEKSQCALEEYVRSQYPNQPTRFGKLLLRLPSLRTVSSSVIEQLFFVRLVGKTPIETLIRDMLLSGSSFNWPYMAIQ
# NR2E3 ag-2 – NR2E3 (human) agonism; Q9Y5X4; GST-NR2E3/biotin-RetCOR TR-FRET, 1536-well; inhibition of corepressor binding, % at 4.78 µM; actives 0.12% (n = 320,000); AID 2300;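 active = percent inhibition above the cutoff of mean plus 3 SD of all tested compounds, set per screening campaign, cut at about 20% in these data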;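 also: 0% = DMSO wells and 100% = biotin wells as full block of FRET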
#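 Material – GST-tagged NR2E3 plus biotinylated RetCOR corepressor · Quantity – NR2E3 fusion 1.35 nM · Times – 5 h incubation at 4 °C · Medium – pH 7.5 Tris-based buffer · Technique – TR-FRET, Eu(K)-anti-GST donor, streptavidin-D2 acceptor, ex 340, em 617/671 nm · Benchmarks – high control biotin, low control 0.6% DMSO · Format – 1536-well plates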
# SMARCA2 act – SMARCA2 function activation, primary screen; actives 1% (n = 370,000); MG213 cells, MMTV-luciferase reporter, dexamethasone, overnight; activation, % at 9.1 µM; AID 652017; in the data active = activation above about 7.8%;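 also: 0% = vehicle wells and 100% = reference activator wells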
# NR2E3 ag confirm – NR2E3 agonism confirmed in two-hybrid assay; shares compounds with NR2E3 ag-1; CHO-S mammalian two-hybrid NR2E3-NCOR, luciferase luminescence; inhibition, % at 3.98 µM; actives 51% (n = 2,300);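 active = average inhibition above a cutoff equal to the mean inhibition of all tested compounds plus one SD, cut at about 70% in these data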;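 also: 0% = DMSO in NR2E3 cells and 100% = DMSO in cells lacking NR2E3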
# GAL4-VP16 luc – reduces GAL4-VP16 reporter signal in NR2E3 counterscreen; shares compounds with NR2E3 ag-1; CHO-S GAL4-VP16 luciferase reporter, luminescence; inhibition, % at 3.98 µM; actives 29% (n = 2,300); AID 624379;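 active = mean inhibition above a cutoff equal to the average over all tested compounds plus one standard deviation, cut at about 70% in these data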;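 also: luciferase from a UAS reporter driven by GAL4-VP16 transactivation; 0% = DMSO with VP16-transfected cells and 100% = DMSO with cells lacking VP16; higher means less reporter light so more repression of VP16 activity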
# Numbers without * were called inactive; x = not tested or not shown.
SMILES,GalR3 antag,NR2E3 ag-1,NR2F2 inh,NR2E3 ag-2,SMARCA2 act,NR2E3 ag confirm,GAL4-VP16 luc
FC(F)Sc1ccc(NC(=S)N2CCN(c3ccccn3)CC2)cc1,-4,61,7,x,-1,87*,45
CC(C)c1ccc(CC(=O)N2CCC2(C)C(=O)Nc2ccccc2)cc1 (centres undefined),-6,-4,11,x,-4,x,x
CCc1ccccc1Nc1nn2c(=O)c3ccc(C(=O)NCc4ccccn4)cc3nc2s1,-9,71*,-29,2,1,76*,34
COc1ccc(-n2c(SCC(=O)Nc3ccccc3-c3ccccc3)nnc2-c2ccccc2)cc1,x,x,11,x,-6,x,x
Cc1c(NS(=O)(=O)c2cc3c(cc2Br)CCN3C(=O)C2CC2)c(=O)n(-c2ccccc2)n1C,x,x,-8,x,-3,x,x
C=CCOc1ccccc1CNc1ccc2c(c1)OCCO2,x,49,x,-3,x,49,-8
CCCCCCCCn1c(=O)c(C(=O)OC)c(N)c2ccccc21,2,58,8,2,-5,85*,50
CN(Cc1ccc(F)cc1)C(=O)c1cc(COc2ccc(-n3cncn3)cc2)on1,-3,73*,19,x,-2,61,63
CC12CCC(O)CC1=CCC1C2CCC2(C)C(c3ccn[nH]3)CCC12 (centres undefined),-4,82*,30,x,-3,67,58
COc1ccc(C)cc1NC(=O)c1nnn(Cc2cccc(C(F)(F)F)c2)c1N,-4,63,9,0,1,85*,22
Cc1cc(C)nc(/N=C(\N)Nc2cccc(OCc3ccccc3)c2)n1,-8,30,27,-1,-4,x,x
C[C@@H]1/C=C/CC(=O)N[C@H](c2cccc(Br)c2)[C@H](C)/C=C/CC(=O)N[C@@H]1c1cccc(Br)c1,x,x,19,x,1,x,x
Cc1cccc(C(=O)NNC(=S)NC(=O)c2cccs2)c1,2,54,-12,1,1,46,1
O=[N+]([O-])c1ccc(NN=Cc2cccc3ccccc23)nc1,-4,-18,-6,x,1,x,x
CCN(CC)C(=O)CC[C@H]1CC[C@]2(CCCN(Cc3ccccc3)C2)O1,x,x,-12,x,0,x,x
CCCC(=O)N1CCN(c2ccc(NC(=O)c3cc4ccccc4o3)cc2Cl)CC1,-2,51,36,2,-2,40,26
CCN(CC)c1ccc(/C=N/NC(=S)NC)c(O)c1,-6,69,-25,-6,2,-124,-97
COc1cccc(NC(=O)CSc2nc3ncc(Br)cc3[nH]2)c1,-10,66,-6,0,0,80*,33
C#CCN1CC(N2CCN(CCO)CC2)CS1(=O)=O (centres undefined),x,x,-22,x,-1,x,x
Cc1ccc([C@@H]2CC=C(C(=O)O)[C@H](c3ccc(C(C)(C)C)cc3)N2S(=O)(=O)c2ccc(C)cc2)cc1,-8,98*,-7,x,-6,88*,41
O=C(Cn1c(=O)c2cccn2c2cccnc21)NCCCN1CCN(c2ccccc2)CC1,x,x,-17,x,x,x,x
COc1ccc(S(=O)(=O)N2CCC(c3nc4ccccc4o3)CC2)c(OC)c1,x,x,30,x,-6,x,x
C/C(C=NNC(=O)CSc1nc2ccccc2n1Cc1ccccc1Cl)=C\c1ccccc1,x,x,4,x,-6,x,x
CC(C)C[C@@H](CN1CCCC1CN1C(=S)NC[C@@H]1Cc1ccc(O)cc1)N1C[C@H](Cc2ccccc2)N(CCc2ccccc2)C1=S (some centres undefined),-5,-18,-14,x,-3,x,x
CN(C)c1ccc(/C=C(\C#N)c2ccccn2)cc1,7,-105,24,-2,0,x,x
SMILES,GalR3 antag,NR2E3 ag-1,NR2F2 inh,NR2E3 ag-2,SMARCA2 act,NR2E3 ag confirm,GAL4-VP16 luc
CCC(C)NC(=O)CSc1nnc(-c2cc(OC)c(OC)c(OC)c2)o1 (centres undefined),x,x,-21,x,-4,x,x
O[C@@H]1[C@@H](O)[C@H](n2c3ccc(Cl)cc3c3ccc4c5cc(Cl)ccc5[nH]c4c32)OC[C@H]1O,x,x,-41,x,-6,x,x
O=S(=O)(Nc1cccc(-c2cn3cccnc3n2)c1)c1ccc(-c2ccccc2)cc1,4,58,-2,4,-2,56,60
C=CC[C@@H]1NN2C(=O)[C@@H](C)[C@@H]3c4ccccc4C=NN3[C@@H]2c2ccccc21,x,x,10,x,-3,x,x
O=C(Nc1ccc(OC(F)F)c(Cl)c1)Nc1ccc2c(c1)OCO2,-5,-10,-19,1,-2,x,x
COc1ccc(C(=O)N(C)[C@H]2C[C@H]3c4[nH]c5cccc(-c6ccccc6)c5c4CCN3C[C@H]2[C@H](C)O)cc1,x,x,-20,x,-6,x,x
FC(F)(F)c1nc(N2CCCC2)ncc1-c1nnnn1-c1ccccc1,-7,65,35,-3,-7,75*,60
O=C(Nc1ccc(Br)cc1)c1cccc(S(=O)(=O)Nc2cnc3ccccc3c2)c1,1,84*,22,2,-3,98*,86*
Cc1ccc(Cn2ncc3c(N4CCN(c5ccc(C)cc5)CC4)ncnc32)cc1,-4,-19,13,-4,-4,x,x
CC(C)Nc1nc(NCCOc2ccccc2Cl)c2sc(-c3ccccc3)cc2n1,-8,48,23,x,-3,18,14
COc1ccc(C2C3=C(CCCC3=O)Nc3ccc4ncccc4c32)cc1OC (centres undefined),-4,5,-26,1,0,x,x
Cc1cccc(Cc2cnc(N3C(=N)SC(C)C3=O)s2)c1 (centres undefined),-1,103*,0,0,5,99*,21
COc1ccc(C2(CNC(=O)c3ccccc3)CCCC2)cc1OC,-8,-25,3,-1,-2,x,x
COc1ccc(S[C@]2(C(=O)NCc3ccccc3)CC(=O)N[C@@H]2c2ccc(OC)cc2)cc1,x,x,-4,x,-5,x,x
Cn1nnnc1Sc1ncnc2scc(-c3cccc(F)c3)c12,-2,48,-69,3,-1,9,30
COc1ccc(Oc2c(Cl)cnn(-c3ccc(C(C)C)c(C)c3)c2=O)cc1,x,x,-21,x,x,x,x
Cc1cc(N2CCN(c3ccccc3)CC2)nc(-n2nc(C)cc2C)n1,-4,82*,8,-2,-2,-13,12
CCCC(=O)NC(c1cccs1)c1cc([N+](=O)[O-])c2cccnc2c1O (centres undefined),-6,16,11,-2,0,x,x
CCOC(=O)c1sc(=S)n(-c2ccc(OC)cc2)c1C,0,-19,6,-1,-4,x,x
COC(=O)C1CN(Cc2cn(CCOC(C)=O)nn2)CCS(=O)(=O)N1Cc1ccc(F)cc1 (centres undefined),x,x,1,x,-2,x,x
CN(Cc1ccccc1)S(=O)(=O)c1cccc(C(=O)OCc2ccc(C(F)(F)F)cc2)c1,x,x,18,x,-1,x,x
